From ChEMBL document CHEMBL1129078, “3-(2-Benzofuranyl)quinuclidin-2-ene derivatives: novel muscarinic antagonists” (J Med Chem, 1996)

Columns and labels:
[1] = target: Muscarinic acetylcholine receptor; test: Receptor binding affinity against Muscarinic acetylcholine receptor from guinea pig cerebral cortex was determined using [3H]- QNB as radioligand; format: tissue-based, Cavia porcellus
In short: (§1)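 Guinea pig cerebral cortex homogenized (Potter-Elvehjem) in ice-cold 50 mM Na/K phosphate buffer pH 7.4 with 1 mM PMSF, ≤0.3 mg/mL protein. Competition with (−)-[3H]QNB (2 nM final), triplicates incubated at 25 °C for 80 min, nonspecific binding with 10 µM atropine. Ended by centrifugation; pellets counted by scintillation. IC50 read graphically, converted to Ki by the Jacobs method; means ± SEM of 2–3 experiments.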

[2] = target: Muscarinic acetylcholine receptor; test: Receptor binding affinity against Muscarinic acetylcholine receptor from guinea pig heart was determined using [3H]- QNB as radioligand; format: protein assay, Cavia porcellus
In short: (§2)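 Guinea pig hearts dissected in Krebs-Henseleit pH 7.4 with 1 mM PMSF, Polytron-homogenized in ice-cold 50 mM phosphate/PMSF buffer pH 7.4, ≤0.3 mg/mL protein. Competition against 2 nM (−)-[3H]QNB, triplicates at 25 °C for 80 min, 10 µM atropine nonspecific. Centrifugation, scintillation counting of pellets. Graphical IC50 to Ki by the Jacobs method; means ± SEM, 2–3 experiments.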

[3] = target: Muscarinic acetylcholine receptor; test: Receptor binding affinity against Muscarinic acetylcholine receptor from guinea pig parotid gland was determined using [3H]- QNB as radioligand; format: protein assay, Cavia porcellus
In short: (§3)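 Guinea pig parotid glands dissected in Krebs-Henseleit pH 7.4 with 1 mM PMSF, Polytron-homogenized in ice-cold 50 mM phosphate/PMSF pH 7.4, ≤0.3 mg/mL protein. Displacement of 2 nM (−)-[3H]QNB, triplicates at 25 °C for 210 min, 10 µM atropine for nonspecific binding. Centrifugation, then pellet scintillation counting. Ki from graphical IC50 via the Jacobs correction; means ± SEM of 2–3 experiments.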

Cavia porcellus = species on record: Cavia porcellus; test: Antimuscarinic potency using isolated guinea pig urinary bladder; format: functional
In short: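 Male guinea pigs (~300 g) killed and exsanguinated; urinary bladder smooth muscle strips mounted in 37 °C Krebs-Henseleit baths (pH 7.4, carbogen), ~5 mN resting tension, isometric tension recorded. A control cumulative carbachol curve was run, then washout, ≥15 min rest, and 60 min with a fixed antagonist concentration before a second curve. Dose ratio from graphical EC50s; KB = [A]/(r − 1).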

[4] = target: Muscarinic acetylcholine receptor; test: Receptor binding affinity against Muscarinic acetylcholine receptor from guinea pig urinary bladder was determined using [3H]- QNB as radioligand; format: protein assay, Cavia porcellus
In short: (§4)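 Guinea pig urinary bladder dissected in PMSF-containing Krebs-Henseleit pH 7.4 and Polytron-homogenized in ice-cold 50 mM phosphate buffer pH 7.4 with 1 mM PMSF (≤0.3 mg/mL protein). Competition against 2 nM (−)-[3H]QNB; triplicates at 25 °C for 60 min; 10 µM atropine defines nonspecific binding. Pellets from centrifugation were scintillation counted. IC50 taken graphically, Ki by the Jacobs method; means ± SEM, 2–3 experiments.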

[5] = target: Muscarinic acetylcholine receptor; test: Receptor binding affinity (Ki) for Muscarinic acetylcholine receptor (urinary bladder) was determined by competition radioligand -[3H]- QNB binding assay; format: protein assay, Cavia porcellus; in short: as §4
[6] = target: Muscarinic acetylcholine receptor; test: Receptor binding affinity (Ki) against Muscarinic acetylcholine receptor (cerebral cortex) was determined by competition radioligand -[3H]- QNB binding assay; format: tissue-based, Cavia porcellus
In short: as §1, with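 “scintillation.” for “scintillation. IC50 read graphically, converted to Ki by the Jacobs method; means ± SEM of 2–3 experiments.”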

[7] = target: Muscarinic acetylcholine receptor; test: Receptor binding affinity (Ki) for Muscarinic acetylcholine receptor (heart)was determined by competition radioligand -[3H]- QNB binding assay; format: protein assay, Cavia porcellus; in short: as §2
[8] = target: Muscarinic acetylcholine receptor; test: Receptor binding affinity (Ki) for Muscarinic acetylcholine receptor (parotid glands) was determined by competition radioligand -[3H]- QNB binding assay; format: protein assay, Cavia porcellus
In short: as §3, with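 “counting.” for “counting. Ki from graphical IC50 via the Jacobs correction; means ± SEM of 2–3 experiments.”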

SMILES	Ki [1]	Ki [2]	Ki [3]	Ki [4]	Ki [5]	Ki [6]	Ki [7]	Ki [8]	Kb (Cavia porcellus)
OCc1cc(I)c2oc(C3=CN4CCC3CC4)cc2c1	197 nM	462 nM	970 nM	802 nM					
C1=C(c2cc3cc(-c4ccccc4)ccc3o2)C2CCN1CC2					332 nM	289 nM	376 nM	410 nM	
Brc1c(C2=CN3CCC2CC3)oc2ccccc12					116 nM	40 nM	106 nM	161 nM	
Cc1cccc2cc(C3=CN4CCC3CC4)oc12						25 nM	76 nM	76 nM	
N#Cc1ccc2oc(C3=CN4CCC3CC4)cc2c1						60 nM	160 nM	236 nM	
O=Cc1cccc2cc(C3=CN4CCC3CC4)oc12					1700 nM	648 nM	1612 nM	3023 nM	
OCc1cc(I)cc2cc(C3=CN4CCC3CC4)oc12	480 nM	1100 nM	2700 nM	2460 nM					
Cc1c(C2=CN3CCC2CC3)oc2ccccc12						25.3 nM	77.8 nM	204 nM	
Brc1cccc2cc(C3=CN4CCC3CC4)oc12					97 nM	15 nM	44 nM	216 nM	123 nM
OCc1cccc2cc(C3=CN4CCC3CC4)oc12	330 nM	1360 nM	1024 nM	2000 nM					
C1=C(c2cc3cccc(-c4ccccc4)c3o2)C2CCN1CC2					330 nM	135 nM	260 nM	410 nM	
COc1cc(C=O)cc2cc(C3=CN4CCC3CC4)oc12					3900 nM	1170 nM	2040 nM	7600 nM	
O=Cc1cc(I)c2oc(C3=CN4CCC3CC4)cc2c1					1000 nM	221 nM	517 nM	1300 nM	
Brc1ccc2oc(C3=CN4CCC3CC4)cc2c1					156 nM	39 nM	86 nM	109 nM	178 nM
C1=C(c2oc3ccccc3c2-c2ccccc2)C2CCN1CC2					107 nM	20 nM	72 nM	56 nM	148 nM

The next lines start with results.

Ki [1]	Ki [2]	Ki [3]	Ki [4]	Ki [5]	Ki [6]	Ki [7]	Ki [8]	SMILES	Kb (Cavia porcellus)
139 nM	460 nM	515 nM						O=[N+]([O-])c1ccc2oc(C3=CN4CCC3CC4)cc2c1	
1400 nM	1840 nM	10700 nM	2900 nM					OCc1ccc2oc(C3=CN4CCC3CC4)cc2c1	13400 nM
440 nM								N#Cc1cc(I)c2oc(C3=CN4CCC3CC4)cc2c1	
3665 nM	5400 nM	20000 nM	9400 nM					COc1cc(CO)cc2cc(C3=CN4CCC3CC4)oc12	10000 nM
				600 nM	358 nM	314 nM	2300 nM	O=Cc1cc(I)cc2cc(C3=CN4CCC3CC4)oc12	
21 nM	61 nM	110 nM	83 nM					C1=C(c2cc3ncccc3o2)C2CCN1CC2	
				364 nM	116 nM	238 nM	295 nM	Cc1ccc2oc(C3=CN4CCC3CC4)cc2c1	
> 150 nM	1900 nM	> 1000 nM	1600 nM					O=[N+]([O-])c1cc(I)c2oc(C3=CN4CCC3CC4)cc2c1	
				1300 nM	364 nM	920 nM	1571 nM	O=Cc1ccc2oc(C3=CN4CCC3CC4)cc2c1	
6.3 nM	34 nM	30 nM	37 nM					Fc1ccc2oc(C3=CN4CCC3CC4)cc2c1	
212 nM	837 nM	683 nM						Nc1ccc2oc(C3=CN4CCC3CC4)cc2c1	
